Screening results deposited in PubChem BioAssay by Columbia University Molecular Screening Center.
Only a selection was taken, and hits are over-represented in it overall.
Insulin prom act: activators of insulin promoter-driven GFP, primary screen, imaging, TRM-6 cells (human fetal islet line), eGFP reporter, cell count; plate-scaled: unstimulated 0, stimulated control 100; activation, % at 2 µM; actives 0.81% (n = 130,000);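 active means activation at 2 µM above a set limit, confirmed on inspection of the cell images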;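 further: share of cells whose green reporter signal exceeds an intensity cutoff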
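Assay system: TRM-6 human fetal islet cells, insulin promoter–eGFP reporter; Also added: 0.75 µM tamoxifen as reporter inducer; Schedule: 15 h tamoxifen pre-treatment, 48 h compound treatment at 37 °C; Signal: fixed-cell fluorescence microscopy, eGFP plus Hoechst; Read-out: percent activation from GFP-positive cell fraction; Control set: stimulated and unstimulated wells.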
Starred values were filed as active, the others as inactive.

CC(=O)c1ccc(N2CCN(C(=S)Nc3cccc(F)c3)CC2)cc1 was read as Insulin prom act 138*.
For Cc1ccc(-c2ccc(CCC(=O)O)n2CC(=O)O)cc1 the results were Insulin prom act -4.
`COc1cc(OC)cc(C(=O)N[C@H](C(=O)OCC(=O)Nc2ccc(C)cc2C)C(C)C)c1` gave Insulin prom act 8.
`Nc1ccc2c3c(cccc13)C(=O)N(c1ccccc1)C2=O` gave Insulin prom act 165.
`COCCCNC(=O)CN1C(=O)c2ccccc2C1=O` gave Insulin prom act 0.
`CCC(=O)N1CCN(c2nc(-c3ccc(Cl)cc3)cs2)CC1` gave Insulin prom act 464*.
`CCOC(=O)/C(C#N)=C\C=C1C=CN(C)C=C1` gave Insulin prom act 110*.
`COc1ccc(-c2c(=O)n(OCc3ccccn3)c3ccccc3[n+]2[O-])cc1OC` gave Insulin prom act -10.
CN(C)CCCOC(=O)c1ccccc1 was read as Insulin prom act 327.
`CC1CCc2cc(F)ccc2N1S(=O)(=O)c1ccc(Cl)nc1` (configuration not stated) gave Insulin prom act 3.
CCn1c(SCC(=O)N/N=C/c2cc(OC)c(O)c(OC)c2)nc2ccccc21 was read as Insulin prom act -3.
O=C(CNC(=O)c1cccc(F)c1)N/N=C/c1ccc([N+](=O)[O-])s1 was read as Insulin prom act 7.
COc1ccc(Nc2nc(Nc3ccc(OC)cc3OC)nc(N3CCN(C)CC3)n2)c(OC)c1 was read as Insulin prom act 317*.
CC(C(=O)O/N=C(\N)c1cccnc1)c1ccc([N+](=O)[O-])cc1 (configuration not stated) was read as Insulin prom act 0.
For Cc1sc(NC(=O)CN2CCOCC2)c(C(=O)c2ccccc2)c1C the results were Insulin prom act 75*.
Screening CCOc1ccc(NC(=O)C(C)Oc2ccccc2C(=O)Nc2cccc(Cl)c2Cl)cc1 (configuration not stated) returned Insulin prom act -3.
For O=C(Cn1nc(C(F)(F)F)c2c1CCC2)NC1CCCCC1 the results were Insulin prom act -8.
Screening CN1CCC(=NNC(=O)C(=O)Nc2ccccc2F)CC1 returned Insulin prom act 0.
COc1ccc(N/C=C\C(=O)c2ccc3c(c2)OCO3)cc1 was read as Insulin prom act 6.
`N#CC1=C(N)C(C#N)(C#N)C(c2ccncc2)C2CN(C(=O)OCc3ccccc3)CC=C12` (configuration not stated) gave Insulin prom act -5.
For COc1cc(C(=O)N[C@H](C(=O)NC(C)C23CC4CC(CC(C4)C2)C3)C(C)C)cc(OC)c1OC (some centres not stated) the results were Insulin prom act -3.
For COC(=O)c1ccccc1NC(=O)c1ccc(-c2cccc(Cl)c2)o1 the results were Insulin prom act 0.
`COc1ccc(C(=O)Nc2nc3nccc(-c4ccccc4)n3n2)cc1` gave Insulin prom act -8.
Screening Cc1nc(-c2cccc(NS(=O)(=O)c3cccc4ccccc34)c2)cs1 returned Insulin prom act -7.
Screening CCOc1cccc(N(C(=O)Cc2cccs2)C(C(=O)NC2CCCCC2)c2cccn2C)c1 (configuration not stated) returned Insulin prom act 133.
Screening Cc1cc(C)c(NC(=S)N(CCCN2CCN(C)CC2)Cc2cccs2)c(C)c1 returned Insulin prom act -7.
`CCOC(=O)C1CCCN(C(=O)C2CC(=O)N(c3ccc(C)cc3)C2)C1` (configuration not stated) gave Insulin prom act -15.
`COC(=O)CNC(=O)c1sc2ncn(CC(=O)Nc3ccc(C)c(Cl)c3)c(=O)c2c1C` gave Insulin prom act -7.
For O=C(Nc1ccccc1N1CCOCC1)c1ccc2c(c1)OCO2 the results were Insulin prom act 367*.
Screening Cc1ccc(/C=C/C(=O)c2ccc(C)cc2)cc1 returned Insulin prom act 367.
Screening CCC(CC)C(=O)OCC(=O)Nc1cc(OC)c([N+](=O)[O-])cc1C returned Insulin prom act -64.
Cc1ccc(C=C2C(=O)c3ccccc3C2=O)s1 was read as Insulin prom act 322*.
Screening COc1ccc(C(=O)/C=C/c2ccc(OC(=O)c3cc(OC)c(OC)c(OC)c3)cc2)cc1 returned Insulin prom act 8.
Screening COc1cc2nc(CN3CCN(S(=O)(=O)c4ccc(Cl)cc4)CC3)[nH]c(=O)c2cc1OC returned Insulin prom act 0.
COc1ccc(CNC(=O)CN2C(=O)NC3(CCCCCC3)C2=O)cc1OC was read as Insulin prom act 244*.
`Clc1ccc(CN2C3=NCCCN3c3ccccc32)cc1` gave Insulin prom act 136*.
Screening COc1ccc(C(=O)NCc2nnc(SCC(=O)Nc3nc4ccc(C)cc4s3)o2)cc1OC returned Insulin prom act 0.
C=CCn1c(COc2cccc(C)c2)nnc1SCC(=O)c1c[nH]c2c(CC)cccc12 was read as Insulin prom act 106.
COc1cc(/C=N/NC(=O)c2ccc(-c3ccccc3)cc2)cc(OC)c1OC was read as Insulin prom act 443*.
For CC1=C(C#N)C(NC(=O)c2ccc(Cl)cc2)(C(F)(F)F)C(=O)N1 (configuration not stated) the results were Insulin prom act 3.
Cc1ccc(N=C/C(C(=O)C(F)(F)F)=C(\O)c2ccco2)cc1Cl was read as Insulin prom act 3.
For COc1ccc(NC(=O)CCN2C(=O)C3C4CCC(C4)C3C2=O)cc1 (configuration not stated) the results were Insulin prom act 8.
Screening CC(=O)c1ccc(NC(=O)NCc2ccc(F)cc2)cc1 returned Insulin prom act 326*.
`Nn1c(SCC(=O)NC(=O)NCc2ccco2)nnc1-c1ccc(OC(F)F)cc1` gave Insulin prom act 2.
Screening C/C(=N\NC(=O)CC(C)C)c1ccc(N2CCCCC2)cc1 returned Insulin prom act 8.
`CC(=O)c1c(C)[nH]c(C(=O)NCc2cccc(Cl)c2)c1C` gave Insulin prom act 7.
Screening Cc1[nH]n(-c2ccccc2)c(=S)c1C=Nc1ccc([N+](=O)[O-])cc1 returned Insulin prom act 0.
`COc1cc(OC)cc(-c2nnc(SCC(=O)N3CCOCC3)o2)c1` gave Insulin prom act -6.
`C[C@@H]1C[C@H](Nc2ccccc2)c2ccccc2N1C(=O)c1cccnc1` gave Insulin prom act 181.
`CCOc1ccc(-c2nnn(CC(=O)NCc3ccccc3)n2)cc1` gave Insulin prom act -6.
Screening CCOC(=O)C(NC(=O)c1ccccc1)(OCc1ccc(F)cc1)C(F)(F)F (configuration not stated) returned Insulin prom act 6.
`CCn1c(SCC(=O)NC2CCCc3ccccc32)nnc1-c1ccncc1` (configuration not stated) gave Insulin prom act -7.
For CCOCC(=O)Nc1nnc(COC)s1 the results were Insulin prom act -3.
Screening COc1cc(OC)cc(C(=O)N2CCC(N3CCCCCC3)CC2)c1 returned Insulin prom act 4.
For Cc1cc(NCCN2CCCCC2)n2c(nc3ccccc32)c1C#N the results were Insulin prom act 5.
